SR-BI HDL uptake – mouse SR-BI HDL lipid transfer inhibition; Q61009; ldlA[mSR-BI] CHO cells, DiI-HDL uptake fluorescence, 3 h; inhibition, % at 12.5 µM; 320,000 compounds, 0.96% hits;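 active means mean replicate inhibition of at least 70% and a set share of replicates each scoring 70 or more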;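 further: 0% = median of neutral control wells and 100% = median of positive control wells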
SR-BI DiI-HDL act – activators of SR-BI mediated HDL lipid uptake | CHO ldlA[mSR-BI] cells, DiI-HDL uptake fluorescence, 3 h; 100 = double the neutral-control signal | activation, % at 12.5 µM | 320,000 compounds, 0.096% hits | AID 504775;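 active means mean replicate activation of at least 60% and every replicate at or above 60%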;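 further: 0% = median plate neutral-control signal and 100% = twice that signal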
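Assay system: CHO ldlA[mSR-BI] cells, LDL receptor-null, SR-BI overexpressing; medium: Ham's F12 with 0.5% BSA, HEPES 25 mM, pH 7.4; also added: DiI-HDL 10 µg/mL; timing: 3 h uptake period with compound, 37 °C; signal: DiI fluorescence, bottom read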
Kir21 block – Kir2.1 (mouse) channel inhibition | P35561 | HEK293-Kir2.1, FluxOR thallium flux fluorescence; hits give low values | B-score at 10 µM | 310,000 compounds, 0.85% hits | AID 1672;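 active means fluorescence ratio B-score at or below minus 3 SD of library scores, with starting-brightness B-score within 2 SD, cut at about -4.2 in these data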;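 further: channel flux triggered by added potassium and thallium sulfate stimulus; B-score of peak minus minimum fluorescence over baseline after thallium stimulus; more negative B-score means stronger Kir2.1 block with less thallium influx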
Target sequence (P35561 whole entry, looked up): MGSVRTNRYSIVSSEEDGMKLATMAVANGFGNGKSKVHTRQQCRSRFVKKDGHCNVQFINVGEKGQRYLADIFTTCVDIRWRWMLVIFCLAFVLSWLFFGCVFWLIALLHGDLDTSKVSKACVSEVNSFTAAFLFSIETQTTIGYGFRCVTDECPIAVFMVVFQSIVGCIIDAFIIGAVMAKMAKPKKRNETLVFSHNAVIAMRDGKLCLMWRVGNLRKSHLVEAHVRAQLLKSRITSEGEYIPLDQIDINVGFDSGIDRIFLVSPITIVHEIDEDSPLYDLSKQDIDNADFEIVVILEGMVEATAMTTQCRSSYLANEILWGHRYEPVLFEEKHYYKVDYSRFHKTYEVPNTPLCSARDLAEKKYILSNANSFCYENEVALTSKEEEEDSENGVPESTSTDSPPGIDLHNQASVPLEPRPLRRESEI
TMEM16A act – activators or potentiators of mouse TMEM16A chloride channel. Q8BHY3. HEK293 TMEM16A/YFP-H148Q/I152L, iodide quench fluorescence; hits give low values. B-score at 10 µM. 340,000 compounds, 0.3% hits. AID 623877;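 active means fluorescence-ratio B-score plate-corrected deviation score at least 3 library SD below zero, with starting fluorescence score within 5 deviations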;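 further: channel opened by trigger with iodide after compound preincubation; score built on the fluorescence ratio of max minus min over baseline; more negative score means more quench and so TMEM16A activation or potentiation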
DNA FID counter – counter-screen for HCV NS3 helicase inhibitors: DNA intercalator displacement. 290,000 compounds, 0.17% hits. inhibition, % at 7.9 µM. DNA fluorescent intercalator displacement, fluorescence; in the data active means inhibition above about 37%;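 further: 0% = vehicle and 100% = reference compound; higher means more ethidium bromide displaced from hairpin DNA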
ANO1 block – inhibitors of mouse TMEM16A calcium-activated chloride channel; Q8BHY3; normalized B-score (activity score, 25-100; higher = stronger inhibition) at 10 µM; AID 588511; 310,000 compounds, 1.2% hits; HEK293 TMEM16A/YFP iodide influx fluorescence, ionomycin;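 active means ratio plate-corrected score three or more library SD toward inhibition, starting fluorescence score within five deviations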;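 further: score derived from kinetic fluorescence span divided by baseline fluorescence per well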
* marks the source's active call; other numbers are inactive results; i = inactive; ? = inconclusive; nt = not tested or not shown. Most compounds without a hit are left out; they make up all but 3% or so of the library.

SMILES	SR-BI HDL uptake	SR-BI DiI-HDL act	Kir21 block	TMEM16A act	DNA FID counter	ANO1 block
Cc1ccc(Cl)cc1N1CCN(S(=O)(=O)c2cn(C)cn2)CC1	7	-7	2.2	i	-37	i
CCn1nc(C(=O)NCCc2ccc3c(c2)OCCO3)c2ccccc2c1=O	9	-9	nt	i	nt	nt
O=C(CCSc1nc(-c2ccco2)cc(C(F)(F)F)n1)NCc1cccs1	27	-27	1.1	i	-20	i
COCCNC(=O)CN1C(=O)COc2ccc(S(=O)(=O)N3CC(C)CC(C)C3)cc21 (stereo unspecified)	-2	2	-0.19	i	-31	i
Cc1nn2c(N3CCOCC3)cc(C(C)C)nc2c1-c1ccccc1	-191	?	-2	i	-36	i
CCCCCCCN1C(Nc2ccccc2)=NC[C@@H]1CC(C)C	-9	9	-4.9*	i	31	i
CCn1cc(C(=O)NCCc2ccc(OC)c(OC)c2)c(=O)c2cc(S(=O)(=O)N3CCOCC3)ccc21	24	-24	-1.3	i	-35	i
O=C(COC(=O)c1cc(S(=O)(=O)N2CCOCC2)ccc1F)NCCc1ccc(F)cc1	2	-2	nt	i	nt	nt
CC1CCCC(NC(=O)C2N(CCCN3CCCC3)C(=O)C3C(C(=O)Nc4ccc(Cl)cc4)C4C=CC32O4)C1C (stereo unspecified)	nt	nt	-0.42	i	18	i
Cc1cc(C(=O)COC(=O)c2ccc(NC(=O)CC#N)cc2)c(C)n1C1CC1	79*	-79	nt	i	nt	nt
COCCCNCCCCOc1ccc(Br)cc1Cl	2	-2	-6.8*	i	33	i
O=C(N/N=C/C1=C(N2CCOCC2)C(=C\c2ccccc2)/CC1)Nc1ccccc1	74*	-74	-0.32	i	-1	i
CCN(C1CCS(=O)(=O)C1)S(=O)(=O)c1ccc(Cl)s1 (stereo unspecified)	2	-2	nt	i	nt	nt
CCC(C(=O)OCC(=O)Nc1c(Cl)cccc1Cl)c1ccccc1 (stereo unspecified)	15	-15	-6.9*	i	-13	i
CC1=NN(c2ccccc2)C(=O)/C1=C/c1c(O)n(-c2ccc(F)c(Cl)c2)[nH]c1=O	nt	nt	-2.4	nt	41*	i
Brc1ccc2c(c1)OCCOCCOc1cc(Br)ccc1OCCOCCOCCO2	27	-27	-2	i	-26	100*
CC(=O)c1ccc(S(=O)(=O)N2CCN(C(=O)c3cccc(S(=O)(=O)N4CC(C)OC(C)C4)c3)CC2)cc1 (stereo unspecified)	-21	21	nt	i	nt	nt
COc1ccc(-c2csc(N3C(=O)C4C5c6ccccc6C(c6ccccc65)C4C3=O)n2)cc1 (stereo unspecified)	-32	32	2.1	i	-10	i
CCCS(=O)(=O)N1CCCC(C(=O)Oc2ccc(OC)cc2)C1 (stereo unspecified)	-10	10	0.81	i	-10	i
Cc1cc(/C=N/NC(=O)c2ccncc2)c(C)n1-c1cccc(C(F)(F)F)c1	74*	-74	0.42	i	-17	i
c1ccc(CCNc2cnccn2)cc1	3	-3	1.1	-4.7*	-5	i
O=C(Nc1ccc(C(O)(C(F)(F)F)C(F)(F)F)cc1)c1ccc(Cl)c([N+](=O)[O-])c1	28	-28	-1.5	i	18	100*
O=C(NC(=S)Nc1ccc(F)c([N+](=O)[O-])c1)c1ccccc1F	-4	4	0.22	i	-1	i
COc1ccccc1CNC(=O)COc1ccccc1OC	0	0	-0.56	i	-9	i
CCOc1ccc(/C=N/NC(=O)Cc2csc(Nc3cccc(C(F)(F)F)c3)n2)c(OCC)c1	81*	-81	0.3	i	-16	i
SMILES	SR-BI HDL uptake	SR-BI DiI-HDL act	Kir21 block	TMEM16A act	DNA FID counter	ANO1 block
CCCn1nnc2ccccc2c1=O	4	-4	-0.71	i	-3	i
N#CCCn1nc2c(c1N)CCC2	8	-8	nt	i	nt	nt
COc1ccc(-c2csc(NC(=O)c3c(OC)cccc3OC)n2)cc1	37	-37	1.6	i	-26	i
COc1ccc(NC(=O)C2(c3ccc(NC(=O)c4ccc(C)cc4)cc3)CCCC2)cc1	4	-4	0.12	i	-3	i
CCOc1ccc(NC(=O)CN(C)C(=O)c2ccc3c(c2)C(=O)N(CCC(C)C)C3=O)cc1OCC	78*	-78	0.23	i	-24	i
Cc1cccc(NC(=O)CSc2nc3ccccc3c(=O)n2CC2CCCO2)c1 (stereo unspecified)	80*	-80	nt	i	nt	nt
CN(C)N1C(N)=C(C#N)C(c2cccc([N+](=O)[O-])c2)C2=C1CC(C)(C)CC2=O (stereo unspecified)	-17	17	0.12	i	-18	nt
Cc1cc(OCc2cc(C(=O)N(C)CC3CCOCC3)no2)cc(C)c1Cl	22	-22	-5.1*	i	-43	i
CC(C)(C)NC(=O)C(=O)NNC(=O)C12CC3CC(CC(C3)C1)C2	-111	111*	1.3	i	0	i
O=C(N/N=C/c1cc([N+](=O)[O-])cc(Br)c1O)C12CC3CCC(CC(C3)C1)C2	nt	nt	0.82	i	-10	100*
CC(C)(C)c1ccc(C(=O)Nc2cccc(-n3cnnn3)c2)cc1	15	-15	-0.15	i	-10	i
Cc1cccc(-c2nc(CN3CCCC(C(=O)NC4CCCCC4)C3)c(C)o2)c1 (stereo unspecified)	7	-7	0.22	i	16	25*
COc1ccc(CCNC(=O)C2(c3ccccc3)CC2)cc1	-16	16	-4.6*	i	-24	i
COc1ccc(C)cc1NC(=O)C1CCN(C(=O)Cc2ccccc2)CC1	76*	-76	-0.26	i	-23	i
C=CC[C@H](CC(=O)NCCO)C(=O)NC[C@@H](OC(=O)[C@@H](CC=C)CC(=O)OC(C)(C)C)c1ccccc1	3	-3	nt	-18*	nt	nt
CC(Sc1nc(-c2ccccc2)cc(C(F)(F)F)n1)C(=O)N1CCCC1 (stereo unspecified)	66	-69	0.39	i	-6	i
Cc1c(NC(=O)CSc2nc3ccccc3c(=O)n2C(C)C)c(=O)n(-c2ccccc2)n1C	-7	7	nt	i	nt	nt
O=C1[C@H](Cc2ccccc2)NCC=CC[C@H](c2ccc(Cl)cc2)N1Cc1ccc(Cl)cc1	-26	26	nt	i	nt	nt
COc1ccccc1C(=O)NC(=O)COC(=O)C1(C)CC1(Cl)Cl (stereo unspecified)	-12	12	0.98	i	nt	i
CCN(C(=O)c1ccc2c(=O)n3c(nc2c1)CCCCC3)c1cc(OC)ccc1OC	3	-3	0	i	-66	i
COc1ccc2c(c1)OC[C@H]1[C@H]2N2C(=O)c3cc(OC)ccc3NC(=O)[C@@]2(C)[C@H]1c1ccccc1	73*	-73	nt	i	nt	i
CC#CC(=O)N1CCC(C(=O)Nc2ccc(Oc3ccccc3)nc2)CC1	-6	6	-0.47	i	-29	i

Source: PubChem BioAssay
